Calls of active or inactive are those of the source.
Columns and labels:
Mus musculus [1] = test: Anticonvulsant activity in mouse assessed as protection against maximal electric shock-induced seizures at 100 mg/kg, ip after 4 hrs; format: functional, organism-based; design: dose 100 mg/kg
Procedure, shortened: (§1)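 Phase I maximal electroshock screen in mice. Compound given ip as a suspension in 0.5% methylcellulose at 30, 100 or 300 mg/kg, tested at 30 min and 4 h. Small groups (1–8); result is number protected/number tested.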

Mus musculus [2] = test: Anticonvulsant activity in mouse assessed as protection against maximal electric shock-induced seizures at 100 mg/kg, ip after 0.5 hrs; format: functional, organism-based; design: dose 100 mg/kg; procedure, shortened: as §1
Mus musculus [3] = test: Anticonvulsant activity in mouse assessed as protection against maximal electric shock-induced seizures at 30 mg/kg, ip after 0.5 hrs; format: functional, organism-based; design: dose 30 mg/kg; procedure, shortened: as §1
Mus musculus [4] = test: Anticonvulsant activity in mouse assessed as protection against maximal electric shock-induced seizures at 30 mg/kg, ip after 4 hrs; format: functional, organism-based; design: dose 30 mg/kg; procedure, shortened: as §1
Mus musculus [5] = test: Anticonvulsant activity against subcutaneous pentylenetetrazole-induced seizures in mouse at 30 mg/kg, ip after 0.5 hrs; format: functional, organism-based; design: dose 30 mg/kg
Procedure, shortened: (§2)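 Phase I screen in mice. Compound given ip as a suspension in 0.5% methylcellulose, read at 30 min and 4 h. Pentylenetetrazole 85 mg/kg in 0.9% NaCl was injected sc into the posterior midline and animals watched ≥30 min. Protection meant no clonic spasm lasting ≥5 s. Groups of 1–8 animals; result is protected/tested.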

Mus musculus [6] = test: Anticonvulsant activity against subcutaneous pentylenetetrazole-induced seizures in mouse at 30 mg/kg, ip after 4 hrs; format: functional, organism-based; design: dose 30 mg/kg; procedure, shortened: as §2
Mus musculus [7] = test: Anticonvulsant activity against subcutaneous pentylenetetrazole-induced seizures in mouse at 100 mg/kg, ip after 0.5 hrs; format: functional, organism-based; design: dose 100 mg/kg; procedure, shortened: as §2
Mus musculus [8] = test: Anticonvulsant activity against subcutaneous pentylenetetrazole-induced seizures in mouse at 100 mg/kg, ip after 4 hrs; format: functional, organism-based; design: dose 100 mg/kg; procedure, shortened: as §2
Mus musculus [9] = test: Neurotoxicity in mouse assessed as inability to maintain equilibrium on rotarod at 30 mg/kg, ip after 0.5 hrs by rotarod test; format: toxicity, organism-based; design: dose 30 mg/kg, route intraperitoneal; details: in vivo
Procedure, shortened: (§3)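 Drug given ip to mice as a suspension in 0.5% methylcellulose. At the stated time after dosing, each mouse was placed on a 1 inch knurled rod turning at 6 rpm. Neurotoxicity = inability to stay balanced at least 1 min in each of three trials. Scored as animals toxic/animals tested in small groups.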

Mus musculus [10] = test: Neurotoxicity in mouse assessed as inability to maintain equilibrium on rotarod at 300 mg/kg, ip after 0.5 hrs by rotarod test; format: toxicity, organism-based; design: dose 300 mg/kg, route intraperitoneal; details: in vivo; procedure, shortened: as §3
Mus musculus [11] = test: Neurotoxicity in mouse assessed as inability to maintain equilibrium on rotarod at 30 mg/kg, ip after 4 hrs by rotarod test; format: toxicity, organism-based; design: dose 30 mg/kg, route intraperitoneal; details: in vivo; procedure, shortened: as §3
Mus musculus [12] = test: Neurotoxicity in mouse assessed as inability to maintain equilibrium on rotarod at 100 mg/kg, ip after 4 hrs by rotarod test; format: toxicity, organism-based; design: dose 100 mg/kg, route intraperitoneal; details: in vivo; procedure, shortened: as §3
Mus musculus [13] = test: Anticonvulsant activity in mouse assessed as protection against maximal electric shock-induced seizures at 300 mg/kg, ip after 4 hrs; format: functional, organism-based; design: dose 300 mg/kg; procedure, shortened: as §1
Mus musculus [14] = test: Anticonvulsant activity against subcutaneous pentylenetetrazole-induced seizures in mouse at 300 mg/kg, ip after 0.5 hrs; format: functional, organism-based; design: dose 300 mg/kg; procedure, shortened: as §2
Rattus norvegicus [15] = test: Anticonvulsant activity in rat assessed as protection against maximal electric shock-induced seizures at 30 mg/kg, po after 0.5 hrs; format: functional, organism-based; design: dose 30 mg/kg
Procedure, shortened: (§4)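 MES test in rats dosed orally at 30 mg/kg as a suspension in 0.5% methylcellulose, read at 0.25–4 h. Four rats per time point; result is protected/tested.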

Rattus norvegicus [16] = test: Anticonvulsant activity in rat assessed as protection against maximal electric shock-induced seizures at 30 mg/kg, po after 0.25 hrs; format: functional, organism-based; design: dose 30 mg/kg; procedure, shortened: as §4
Mus musculus [17] = test: Anticonvulsant activity in mouse assessed as protection against maximal electric shock-induced seizures at 90 mg/kg, ip after 0.25 hrs; format: functional, organism-based; design: dose 90 mg/kg
Procedure, shortened: (§5)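 Time-to-peak-effect assay: MES protection read at 0.25–4 h after dosing. Mice ip (60–130 mg/kg), rats po (15 or 30 mg/kg) or ip (30 mg/kg). Groups of 4–8; result is protected/tested.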

Mus musculus [18] = test: Anticonvulsant activity in mouse assessed as protection against maximal electric shock-induced seizures at 130 mg/kg, ip after 0.25 hrs; format: functional, organism-based; design: dose 130 mg/kg; procedure, shortened: as §5
Mus musculus [19] = test: Anticonvulsant activity in mouse assessed as protection against maximal electric shock-induced seizures at 130 mg/kg, ip after 0.5 hrs; format: functional, organism-based; design: dose 130 mg/kg; procedure, shortened: as §5
Mus musculus [20] = test: Anticonvulsant activity in mouse assessed as protection against maximal electric shock-induced seizures at 130 mg/kg, ip after 2 hrs; format: functional, organism-based; design: dose 130 mg/kg; procedure, shortened: as §5
Mus musculus [21] = test: Anticonvulsant activity in mouse assessed as protection against maximal electric shock-induced seizures at 130 mg/kg, ip after 4 hrs; format: functional, organism-based; design: dose 130 mg/kg; procedure, shortened: as §5
Mus musculus [22] = test: Anticonvulsant activity against subcutaneous pentylenetetrazole-induced seizures in mouse assessed as increase in tonic threshold at 106 mg/kg, ip by threshold tonic extension test; format: functional, organism-based; design: dose 106 mg/kg
Procedure, shortened: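 Threshold tonic extension test in mice. The compound was given ip, then pentylenetetrazol was infused until the first twitch and the first clonus. PTZ dose was calculated from the infusion speed. Mean of 8 animals ± S.E.M.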

Rattus norvegicus [23] = test: Anticonvulsant activity in fully kindled rat hippocampus assessed as protection against focal seizures at 100 mg/kg, ip after 15 mins; format: functional, organism-based; design: dose 100 mg/kg
Procedure, shortened: (§6)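 Rat hippocampus kindled with 50 Hz AC, […] for 1 s, every 0.5 h for 6 h, every other day for 10 days (60 cycles), reaching Racine stage 5. Compound 100 mg/kg ip; seizures re-induced at 15–135 min. Racine score below 3 counts as protection.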

Rattus norvegicus [24] = test: Anticonvulsant activity in fully kindled rat hippocampus assessed as protection against focal seizures at 100 mg/kg, ip after 45 mins; format: functional, organism-based; design: dose 100 mg/kg; procedure, shortened: as §6
N1E-115 [25] = test: Blockade of voltage-gated sodium channel in mouse N1E-115 cells assessed as stimulation at 100 umol at -60 mV holding potential by whole-cell patch clamp electrophysiological assay relative to control; format: cell-based
N1E-115 [26] = test: Blockade of voltage-gated sodium channel in mouse N1E-115 cells assessed as stimulation at 100 umol at -90 mV holding potential by whole-cell patch clamp electrophysiological assay relative to control; format: cell-based
Procedure, shortened: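 Whole-cell patch clamp with borosilicate glass electrodes on single cultured N1E-115 neuroblastoma cells. Compound at 100 µmol, holding potential -90 mV. Voltage-dependent sodium current expressed as % of control stimulation (no compound). Results from 5–8 cells averaged with SEM; significance by Student's t-test.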

Mus musculus [27] = species on record: Mus musculus; test: Activation of GABA receptor in mouse cortical neurons assessed as potentiation of GABA-induced effect at 100 umol at -70 mV holding potential by whole-cell patch clamp electrophysiological assay relative to control
Procedure, shortened: (§7)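 Whole-cell patch clamp on primary cultured murine cortical neurons, borosilicate glass electrodes. Responses to GABA, NMDA or kainate were recorded with the compound present, as % of control stimulation. Compound at 100 µmol, holding potential -70 mV. Significance p < 0.05.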

Mus musculus [28] = species on record: Mus musculus; test: Activation of NMDA receptor in mouse cortical neurons assessed as potentiation of NMDA/glycine-induced effect at 100 umol at -70 mV holding potential by whole-cell patch clamp electrophysiological assay relative to control; procedure, shortened: as §7
Mus musculus [29] = species on record: Mus musculus; test: Activation of kainate receptor in mouse cortical neurons assessed as potentiation of kainate-induced effect at 100 umol at -70 mV holding potential by whole-cell patch clamp electrophysiological assay relative to control; procedure, shortened: as §7
[30] = Neurotoxicity in ip dosed mouse assessed as inability to maintain equilibrium on rotarod by rotarod test; format: toxicity, organism-based; details: in vivo
Procedure, shortened: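 Mice dosed ip with a suspension in 0.5% methylcellulose, then placed on a 1 inch knurled plastic rod rotating at 6 rpm. Toxicity = failure to keep equilibrium for at least 1 min in each of three trials.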

[31] = Neurotoxicity in po dosed rat assessed as neurological deficit […]; format: toxicity, organism-based; details: in vivo
Procedure, shortened: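 Rats dosed orally with a suspension in 0.5% methylcellulose. Neurological deficit judged by ataxia and loss of placing response and muscle tone.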

Mus musculus [32] = test: Anticonvulsant activity in ip dosed mouse assessed as protection against maximal electric shock-induced seizures; format: functional; details: Mus musculus, ip; read-out: ED50
Rattus norvegicus [33] = test: Anticonvulsant activity in po dosed rat assessed as protection against maximal electric shock-induced seizures; format: functional
Mus musculus [34] = species on record: Mus musculus; test: Protective index, ratio of TD50 for neurotoxicity in mouse to ED50 for inhibition of maximal electroshock-induced seizures in mouse; format: functional
Rattus norvegicus [35] = species on record: Rattus norvegicus; test: Protective index, ratio of TD50 for neurotoxicity in rat to ED50 for inhibition of maximal electroshock-induced seizures in rat; format: functional

What does the source list for `Cc1cccc(C)c1OCCNC1CCC(O)CC1` (racemic)?
Activity (Mus musculus [1]): inactive; Activity (Mus musculus [2]): Active; Activity (Mus musculus [3]): inactive; Activity (Mus musculus [4]): inactive; Activity (Mus musculus [5]): inactive; Activity (Mus musculus [6]): inactive; Activity (Mus musculus [7]): inactive; Activity (Mus musculus [8]): inactive; Activity (Mus musculus [9]): Non-toxic; Activity (Mus musculus [10]): Toxic; Activity (Mus musculus [11]): Non-toxic; Activity (Mus musculus [12]): Non-toxic

Which Activity (Mus musculus [1]) does the source give for `Cc1cccc(C)c1OCC(=O)NC1CCCCC1O` (racemic; 1) here?
The Activity was “inactive”.

What about the Activity (Mus musculus [3]) of the same compound?
Its Activity is “inactive”.

And the Activity (Mus musculus [4])?
The Activity was “inactive”.

What about the Activity (Mus musculus [13]) of the same compound?
Its Activity is “inactive”.

What about the Activity (Mus musculus [5]) of the same compound?
The Activity was “inactive”.

And the Activity (Mus musculus [6])?
Its Activity is “inactive”.

And the Activity (Mus musculus [8])?
Its Activity is “inactive”.

What about the Activity (Mus musculus [14]) of the same compound?
Its Activity is “Active”.

And the Activity (Rattus norvegicus [15])?
Its Activity is “Active”.

And the Activity (Rattus norvegicus [16])?
Its Activity is “Active”.

And the Activity (Mus musculus [17])?
Its Activity is “Active”.

And the Activity (Mus musculus [18])?
Its Activity is “Active”.

What about the Activity (Mus musculus [19]) of the same compound?
The Activity was “Active”.

And the Activity (Mus musculus [20])?
The Activity was “inactive”.

What about the Activity (Mus musculus [21]) of the same compound?
The Activity was “inactive”.

And the Activity (Mus musculus [22])?
The Activity was “Active”.

What about the Activity (Rattus norvegicus [23]) of the same compound?
The Activity was “Active”.

What about the Activity (Rattus norvegicus [24]) of the same compound?
The Activity was “Active”.

What about the Activity (N1E-115 [25]) of the same compound?
Its Activity is 39%.

And the Activity (N1E-115 [26])?
Its Activity is 85%.

And the Activity (Mus musculus [27])?
The Activity was 179%.

What about the Activity (Mus musculus [28]) of the same compound?
Its Activity is 104%.

What about the Activity (Mus musculus [29]) of the same compound?
The Activity was 98%.

For `O=C1NC(=O)C(c2ccccc2)(c2ccccc2)N1` [PHENYTOIN], which TD50 [30] is on record?
Its TD50 is 34.5 mg/kg.

What about the TD50 [31] of the same compound?
The TD50 was > 500 mg/kg.

And the ED50 (Mus musculus [32])?
The ED50 was 6.48 mg/kg.

And the ED50 (Rattus norvegicus [33])?
The ED50 was 32.2 mg/kg.

And the “Ratio TD50/ED50” value (Mus musculus [34])?
Its value is 6.6.

What about the “Ratio TD50/ED50” value (Rattus norvegicus [35]) of the same compound?
The value was >22.

What about the Activity (N1E-115 [26]) of the same compound?
Its Activity is 78%.
